Screens from PubChem BioAssay.
M5 ag: agonists of human muscarinic M5 receptor (CHRM5) | P08912 | AID 624037 | 0.19% of 360,000 active | activation, % at 3 µM | CHO-K1 hM5 cells, Fluo-8 calcium fluorescence; 0% DMSO wells, 100% maximal acetylcholine response;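 active = activation above the run's mean over test compounds plus 3 SD, cut at about 23% in these data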;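 note: signal is peak over basal fluorescence ratio across the kinetic read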
Target sequence (P08912 whole entry, looked up): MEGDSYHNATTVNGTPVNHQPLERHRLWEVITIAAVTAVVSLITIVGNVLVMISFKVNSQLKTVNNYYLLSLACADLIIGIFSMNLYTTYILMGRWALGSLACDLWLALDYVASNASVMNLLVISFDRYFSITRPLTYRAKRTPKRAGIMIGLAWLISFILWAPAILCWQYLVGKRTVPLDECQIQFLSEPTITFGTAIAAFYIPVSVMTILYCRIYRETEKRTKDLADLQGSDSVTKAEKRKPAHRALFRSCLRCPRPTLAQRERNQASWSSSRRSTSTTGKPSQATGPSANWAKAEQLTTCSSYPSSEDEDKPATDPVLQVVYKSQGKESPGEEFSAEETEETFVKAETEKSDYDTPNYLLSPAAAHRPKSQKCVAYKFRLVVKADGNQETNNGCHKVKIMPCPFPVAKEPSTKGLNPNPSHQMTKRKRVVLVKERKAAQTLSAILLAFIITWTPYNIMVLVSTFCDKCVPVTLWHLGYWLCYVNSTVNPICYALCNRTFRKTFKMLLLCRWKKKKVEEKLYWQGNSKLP
M4 PAM: positive allosteric modulators of human muscarinic M4 receptor; 0.4% of 360,000 active; CHO-K1 hM4/Gqi5, Fluo-8 calcium fluorescence, ACh EC20; 0% = ACh EC20, 100% = maximal ACh; AID 624126; activation, % at 3 µM; P08173;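 active = activation above its plate's cutoff, the mean activation of sample wells plus 3 SD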
M4 ag: agonists of human muscarinic M4 receptor (CHRM4); CHO-K1 hM4/Gqi5, Fluo-8 calcium fluorescence; vehicle 0%, full acetylcholine response 100%; activation, % at 3 µM; 0.14% of 360,000 active; AID 624127;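 active = activation above the run mean over all test wells plus 3 SD, cut at about 32% in these data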;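 note: peak over basal fluorescence ratio per well then scaled between controls; 0% = DMSO wells and 100% = acetylcholine at EC100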
M5 antag: blocks acetylcholine activation of human M5 receptor; CHO-hM5 cells, Fluo-8 calcium fluorescence, ACh EC80; inhibition, % at 3 µM; 0.59% of 360,000 active;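 active = inhibition above a per-plate cutoff, the mean of that plate's test compounds plus 3 SD, cut at about 27% in these data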;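 note: 0% = acetylcholine EC80 with DMSO and 100% = DMSO without agonist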
M4 antag: antagonists of human muscarinic M4 receptor (CHRM4); P08173; CHO-hM4 cells, ACh EC80, Fluo-8 calcium fluorescence; inhibition, % at 3 µM; 0.73% of 360,000 active;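 active = inhibition above its plate's cutoff, the mean inhibition of sample wells plus 3 SD, cut at about 27% in these data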;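 note: 0% = acetylcholine EC80 with DMSO and 100% = DMSO without agonist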
M5 PAM: potentiates acetylcholine response at human M5 receptor; 0.3% of 360,000 active; CHO-K1 hM5, Fluo-8 calcium, ACh EC20 PAM; 0% = ACh EC20, 100% = ACh EC100; activation, % at 3 µM;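 active = activation above the run cutoff, the mean activation of all test compounds plus 3 SD, cut at about 18% in these data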
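System: CHO-K1 hM5 cells. Reagent: acetylcholine, EC20 level. Compound dosing: single dose, 3 µM nominal final test concentration. Timing: Post-acetylcholine fluorescence recording 140 s. Detection: Fluo-8 calcium fluorescence. Read-out: % activation, ACh-normalized. Benchmarks: ACh EC20 and EC100 wells. Repeats: singlicate, one well per test compound.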
* marks the source's active call; other numbers are inactive results. An excerpt weighted towards active compounds, which were near 1.9% of everything screened.

SMILES	M5 ag	M4 PAM	M4 ag	M5 antag	M4 antag	M5 PAM
CCOC(=O)/C(=C\c1ccccc1)NC(=O)c1ccccc1	4	0	2	-19	-6	19*
CCCCCNC(=O)C(CCc1ccccc1)n1c(=O)c(-c2cc3ccccc3[nH]2)nc2ccccc21 (centres undefined)	2	2	1	-1	-8	-1
COc1ccc(CC(=O)OCN2C(=O)c3ccccc3C2=O)cc1	-3	11	2	0	-3	4
CC(C)c1ccc(CC(=O)N2CCC2(C)C(=O)Nc2ccc3c(c2)OCO3)cc1 (centres undefined)	5	-3	12	5	-11	-8
O=C(C[C@H]1C/C=C\CC[C@H](Cc2ccc(F)cc2)C(=O)O[C@@H](c2ccccc2)CNC1=O)N[C@@H](CO)Cc1ccccc1	2	3	9	16	1	-21
O=C(NCC1CCCO1)c1cccs1 (centres undefined)	4	36*	1	-6	6	2
CCC(O)CNC(=O)CCc1nnc(C2(c3ccc(Cl)cc3)CCC2)o1 (centres undefined)	0	6	2	2	-17	2
C[C@@H]1COC(=O)[C@@H](Cc2ccc(F)cc2)C/C=C\C[C@@H](CC(=O)NCCO)C(=O)N1	0	-2	0	5	12	-1
CCn1c(C)c(C(C)=O)c(N2CCN(c3ccccc3)CC2)nc1=S	-8	-8	0	-6	2	-5
Cc1onc(-c2ccccc2)c1CNC(=O)Nc1ccc(C(F)(F)F)cc1	3	-13	13	38*	10	-24
COC(=O)c1cc(Oc2ccc(C(=O)OC)cc2N)cc(C(=O)OC)c1	0	20*	1	-9	-2	-14
COC(C(=O)Nc1ccnn1C1CCN(Cc2ccc(CO)o2)CC1)c1ccccc1 (centres undefined)	-4	-4	0	3	2	-6
O=[N+]([O-])c1ccc(N2CCN(C(=S)NCc3ccc(Cl)cc3)CC2)cc1	2	-19	14	29*	20	-20
CCc1ccc(N2C(=O)CN(Cc3sccc3C)C2=S)cc1	-4	5	-2	6	-5	0
Nn1c(SC/C=C/c2ccccc2)nnc1-c1cccnc1	0	7	1	2	28*	3
O=C(Cn1ncc2c([nH]c3ccccc32)c1=O)NCCc1ccc(Cl)cc1	-1	-3	1	8	4	-5
CC(Sc1ccc(S(=O)(=O)N2CCCCC2)cn1)C(N)=O (centres undefined)	1	-3	1	5	-7	-1
COc1ccc(NS(=O)(=O)c2ccc(O)c(NC(=O)c3ccc(S(=O)(=O)N4CCCC4)cc3)c2)cc1	-2	-5	4	6	-5	-4
CCNC(=O)C1(C)CCN(C(=O)c2cc(F)ccc2C)C1 (centres undefined)	1	6	0	0	-5	4
O=C(/C=C/c1ccccc1)NC(NC(=S)Nc1ccc(Cl)cc1Cl)C(Cl)(Cl)Cl (centres undefined)	1	-24	11	34*	9	-19
c1ccc(-n2nnc3ccccc32)cc1	-2	-15	-1	25	81*	-19
CN(C)S(=O)(=O)c1cccc(NC(=S)NCCCn2ccnc2)c1	-4	-1	0	7	0	2
NC(=O)c1ccsc1NC(=O)c1cccs1	-1	4	1	6	-15	-9
COc1cccc(C(C(=O)NCc2ccco2)N(Cc2ccco2)C(=O)Cn2nnc3ccccc32)c1 (centres undefined)	-1	-7	9	13	30*	-19
CCn1nc(C(=O)N2CCN(Cc3nc4ccccc4s3)CC2)c2ccccc2c1=O	7	-14	22	20	35*	-36
SMILES	M5 ag	M4 PAM	M4 ag	M5 antag	M4 antag	M5 PAM
COc1ccccc1-c1sc2ccccc2c1-c1ccc(OCCN2CCCCC2)cc1	-1	-2	8	-4	1	0
CCC(CC)c1nnc(NC(=O)CCc2ccc(OC)cc2)s1	8	2	1	2	-13	5
CCCNS(=O)(=O)c1ccc(OCC(=O)Nc2ccc3c(c2)OCO3)cc1	-2	-9	-1	5	45*	-2
CC(C)CC(=NNC(=O)c1ccncc1)c1cc(Cl)ccc1O	38*	-3	40*	13	-4	-16
O=C(NCCCN1CCOCC1)c1ccc2c(=O)n(Cc3cccc(Br)c3)c(=S)[nH]c2c1	0	-1	3	14	4	2
CCN1CCN(S(=O)(=O)c2ccc(Cl)c(C(=O)N(C)Cc3ccc(C(C)(C)C)cc3)c2)CC1	-7	-11	13	10	-1	-26
Cc1cccc(NC(=O)COC(=O)c2cccc3c2C(=O)c2ccccc2C3=O)c1C	-2	-32	-1	30*	57*	-18
CC(=O)OCc1c(C(F)(F)F)nn(C)c1Oc1cccc(C(F)(F)F)c1	-1	8	-1	-3	6	3
O=C1C(=C2CCc3ccccc32)Cc2ccccc21	-2	0	0	-1	5	-2
CC(C)NC(=O)N1Cc2cc(C(=O)NC3CCCC3)nc(-c3cccc(-c4cccnc4)c3)c2[C@@H]1CCO	4	2	5	-3	-3	-5
CC(C)(C)NC(=O)C(c1cccs1)N(Cc1ccc(F)cc1)C(=O)c1csnn1 (centres undefined)	-5	-1	3	37*	6	-14
CCN(CC)CC(C)(C)C(=O)/C=C/c1ccc(/C=C/C(=O)C(C)(C)CN(CC)CC)cc1	-1	-6	3	12	42*	6
CCCCNC(=O)CC(C(=O)N1CCc2ccccc21)n1ccnc1 (centres undefined)	6	34*	0	-10	28*	-2
Cc1ccc(Nc2nc(-c3c(C)nc4ccccn34)cs2)cc1	-6	-31	10	19	27*	-20
COc1ccc(/C=C/C(=O)OCC(=O)Nc2cc(C(N)=O)cc(C(N)=O)c2)cc1	0	5	0	-13	0	18*
CCOc1ccccc1N(CC(=O)NCCSc1ccccn1)S(=O)(=O)c1ccccc1	1	13	32*	26	11	10
O=C(CNc1ccc(C(F)(F)F)cc1)Nc1cccc(S(=O)(=O)N2CCCCC2)c1	4	-6	16	12	11	-7
